{"source": "ChEMBL document CHEMBL3352616", "about": "“Quinazoline-sulfonamides with potent inhibitory activity against the α-carbonic anhydrase from Vibrio cholerae” (Bioorg Med Chem, 2014)", "assay": "Inhibition of Vibrio cholerae alpha-carbonic anhydrase preincubated for 15 mins by stopped-flow CO2 hydration assay", "method_in_brief": "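Stopped-flow CO2 hydration assay, phenol red 0.2 mM read at 557 nm, 20 mM Hepes pH 7.4 with 20 mM NaBF4 for ionic strength. Initial rates followed 10–100 s, CO2 1.7–17 mM. Inhibitor (10 mM DMSO stock, buffer dilutions down to 0.01 nM) preincubated with enzyme 15 min at RT. Uncatalyzed rate subtracted; Ki by nonlinear least squares and Cheng–Prusoff, mean of ≥3 determinations.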"}
{"smiles": "COc1cccc2c(=O)n(Cc3ccccc3)c(SCC(=O)Nc3ccc(S(N)(=O)=O)cc3)nc12", "values": [{"measurement": "Ki", "value": "> 10000", "unit": "nM"}]}
{"smiles": "COc1ccc2nc(SCC(=O)Nc3ccc(S(N)(=O)=O)cc3)n(Cc3ccccc3)c(=O)c2c1", "values": [{"measurement": "Ki", "value": "> 10000", "unit": "nM"}]}
{"smiles": "Cc1ccc2nc(SCC(=O)Nc3ccc(S(N)(=O)=O)cc3)n(Cc3ccccc3)c(=S)c2c1", "values": [{"measurement": "Ki", "value": 5.5, "unit": "nM"}]}
{"smiles": "Cc1cccc2c(=O)n(Cc3ccccc3)c(SCC(=O)Nc3ccc(S(N)(=O)=O)cc3)nc12", "values": [{"measurement": "Ki", "value": 8.5, "unit": "nM"}]}
{"smiles": "Cc1cccc2nc(SCC(=O)Nc3ccc(S(N)(=O)=O)cc3)n(Cc3ccccc3)c(=S)c12", "values": [{"measurement": "Ki", "value": 7.7, "unit": "nM"}]}
{"smiles": "NS(=O)(=O)c1ccc(NC(=O)CSc2nc3ccc([N+](=O)[O-])cc3c(=S)n2Cc2ccccc2)cc1", "values": [{"measurement": "Ki", "value": "> 10000", "unit": "nM"}]}
{"smiles": "C=CCn1c(SCC(=O)Nc2ccc(S(N)(=O)=O)cc2)nc2ccc([N+](=O)[O-])cc2c1=O", "values": [{"measurement": "Ki", "value": 6.6, "unit": "nM"}]}
{"smiles": "Cc1ccc2nc(SCC(=O)Nc3ccc(S(N)(=O)=O)cc3)n(Cc3ccccc3)c(=O)c2c1", "values": [{"measurement": "Ki", "value": 2.7, "unit": "nM"}]}
{"smiles": "NS(=O)(=O)c1ccc(NC(=O)CSc2nc3ccc([N+](=O)[O-])cc3c(=O)n2Cc2ccccc2)cc1", "values": [{"measurement": "Ki", "value": "> 10000", "unit": "nM"}]}
{"smiles": "Cc1cccc2c(=S)n(Cc3ccccc3)c(SCC(=O)Nc3ccc(S(N)(=O)=O)cc3)nc12", "values": [{"measurement": "Ki", "value": 8.7, "unit": "nM"}]}
{"smiles": "C=CCn1c(SCC(=O)Nc2ccc(S(N)(=O)=O)cc2)nc2ccc(C)cc2c1=O", "values": [{"measurement": "Ki", "value": 6, "unit": "nM"}]}
{"smiles": "COc1cccc2c(=S)n(Cc3ccccc3)c(SCC(=O)Nc3ccc(S(N)(=O)=O)cc3)nc12", "values": [{"measurement": "Ki", "value": 7.9, "unit": "nM"}]}
